From PMC10147382 (ACS chemical neuroscience, 2022)
Read-outs that look alike come from different tables or passages of the source.

Experiments:
mice [1] = assay: Open field test; assay type: in vivo, mouse; conditions: for effect on general locomotion: s.c.
patients = conditions: cited from earlier work
5-HT2A receptor [2] = target: T1, 5-HT2A receptor (Homo sapiens, UniProt P28223); assay: Radioligand displacement assay; assay type: binding; conditions: standard radioligand 125I-DOI
cats = conditions: 10 mg/kg, s.c., versus (R)-DOM 0.5 mg/kg; cited from earlier work
[3] = tested on: auxilin knockout (KO) mice; assay: Auxilin KO Parkinson's model, hind limb clasping; assay type: in vivo, mouse; conditions: 10 mg/kg i.p., 15 to 30 minutes after treatment
How it was run: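 Auxilin KO and WT mice aged 9-12 months, sex balanced, n=5-7/group, treated i.p. with vehicle (0.85% saline) or test compound at 10 mg/kg in saline with 2 molar equivalents of acetic acid, at 10 ml/kg. Testing is done one week pre-treatment and 15-30 min post-dose. Mice are held by the tail base and lowered for 30 s. Clasping is scored 0 (none), 1 (one limb) or 2 (both limbs), and total clasping duration is recorded. Kruskal-Wallis with Dunn's post hoc test.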

humans = conditions: cited from earlier work
5-HT2B receptor = 5-HT2B receptor (Homo sapiens, UniProt P41595); assay: G protein; assay type: cell-based
5-HT1D receptor = 5-HT1D receptor (Homo sapiens, UniProt P28221); assay: 5-HTome G protein activation BRET screen; assay type: cell-based; conditions: 5-HTome screen
How it was run: (§1)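 Human 5-HT receptors (12 in the panel) are tested by G protein-dissociation BRET2. Cells are reverse-transfected about 48 h before assay with receptor:Gα-Rluc8:Beta:GFP2-γ (TRUPATH) at 1:1:1:1 and plated in 1% dFBS. Drug is added in HBSS/20 mM HEPES pH 7.4 with 0.3% BSA and 0.03% ascorbic acid, then incubated 60 min at 37°C. Coelenterazine 400a is 5 uM final. The 510/400 ratio is normalized to % positive control, with EC50/Emax from log(agonist) vs response. Three independent experiments in triplicate.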

5-HT2C receptor [4] = target: T2, 5-HT2C receptor (Homo sapiens, UniProt P28335); assay: G protein; assay type: cell-based
T2 sequence (P28335 33-458): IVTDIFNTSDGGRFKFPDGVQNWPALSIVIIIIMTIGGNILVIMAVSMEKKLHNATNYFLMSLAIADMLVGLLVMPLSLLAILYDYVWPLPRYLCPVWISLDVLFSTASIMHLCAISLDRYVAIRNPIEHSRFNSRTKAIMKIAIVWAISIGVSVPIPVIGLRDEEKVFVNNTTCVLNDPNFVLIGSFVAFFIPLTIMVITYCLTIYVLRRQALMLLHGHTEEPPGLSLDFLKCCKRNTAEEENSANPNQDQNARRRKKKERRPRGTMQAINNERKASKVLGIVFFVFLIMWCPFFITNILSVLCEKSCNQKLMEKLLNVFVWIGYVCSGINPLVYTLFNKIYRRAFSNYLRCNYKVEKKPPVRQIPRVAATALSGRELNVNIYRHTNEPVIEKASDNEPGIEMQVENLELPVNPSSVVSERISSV

5-HT1A receptor = 5-HT1A receptor (Homo sapiens, UniProt P08908); assay: 5-HTome G protein activation BRET screen; assay type: cell-based; conditions: 5-HTome screen
How it was run: as §1

[5] = tested on: auxilin knockout (KO) mice; assay: Auxilin KO Parkinson's model, balance beam; assay type: in vivo, mouse; conditions: 10 mg/kg i.p., 15 to 30 minutes after treatment
How it was run: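 Auxilin KO and WT mice aged 9-12 months, sex balanced, n=5-7/group. Vehicle is 0.85% saline i.p. at 10 ml/kg. Test compound is 10 mg/kg i.p. in 0.85% saline with 2 molar equivalents of glacial acetic acid, at 10 ml/kg. Baseline testing is done one week before treatment and repeated 15-30 min post-dose. Balance beam: mice walk a raised narrow beam to a safety box, scored as average crossing time and crossings per minute. Mean ± S.E.M.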

mice [6] = assay: Novelty suppressed feeding; assay type: in vivo, mouse; conditions: 7 days post-drug administration; 10mg/kg
5-HT1B receptor = 5-HT1B receptor (Homo sapiens, UniProt P28222); assay: 5-HTome G protein activation BRET screen; assay type: cell-based; conditions: 5-HTome screen
How it was run: as §1

rats = conditions: 10 mg/kg, s.c. or i.p. ref 12, 13; cited from earlier work
rabbits = conditions: cited from earlier work
5-HT2A receptor [7] = target: T1, 5-HT2A receptor; assay: G protein; assay type: cell-based
5-HT1e receptor = 5-HT1e receptor (Homo sapiens, UniProt P28566); assay: 5-HTome G protein activation BRET screen; assay type: cell-based; conditions: 5-HTome screen
How it was run: as §1

5-HT2C receptor [8] = target: T2, 5-HT2C receptor; assay: Calcium flux assay; assay type: cell-based; conditions: relative to 5-HT
How it was run: (§2)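 Flp-In 293 T-Rex cells stably carry tetracycline-inducible human 5-HT2A or 5-HT2C. Expression is induced with tetracycline (2 ug/mL) the day before, with about 7,500 cells/well in 1% dialyzed FBS. Cells are loaded with Fluo-4 Direct for 1 h at 37°C in HBSS/20 mM HEPES pH 7.4 with 2.5 mM probenecid, then held 15 min at RT. Fluorescence is read 10 s baseline, then 5-10 min after drug. Peak fold-over-basal or AUC is normalized to % 5-HT, with EC50/Emax from nonlinear regression.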

mice [9] = assay: Head twitch response; assay type: in vivo, mouse
mice [10] = assay: Elevated plus maze; assay type: in vivo, mouse; conditions: 30 minutes and 4 hours post single s.c. injection
How it was run: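 Elevated plus maze in mice given a single subcutaneous injection of test compound or a reference psychedelic. Time in open vs closed arms and arm entries are scored at 30 min and 4 h post-injection. n=10/group, mean ± S.E.M. Analysis is two-way ANOVA with Dunnett's post hoc test.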

5-HT2A receptor [11] = target: T1, 5-HT2A receptor; assay: Calcium flux assay; assay type: cell-based
How it was run: as §2

5-HT1F receptor = 5-HT1F receptor (Homo sapiens, UniProt P30939); assay: 5-HTome G protein activation BRET screen; assay type: cell-based; conditions: 5-HTome screen
How it was run: as §1

[12] = read-out: EC50 (Gq), Gq dissociation BRET

Chain of 5-HT2B receptor (P41595 whole entry): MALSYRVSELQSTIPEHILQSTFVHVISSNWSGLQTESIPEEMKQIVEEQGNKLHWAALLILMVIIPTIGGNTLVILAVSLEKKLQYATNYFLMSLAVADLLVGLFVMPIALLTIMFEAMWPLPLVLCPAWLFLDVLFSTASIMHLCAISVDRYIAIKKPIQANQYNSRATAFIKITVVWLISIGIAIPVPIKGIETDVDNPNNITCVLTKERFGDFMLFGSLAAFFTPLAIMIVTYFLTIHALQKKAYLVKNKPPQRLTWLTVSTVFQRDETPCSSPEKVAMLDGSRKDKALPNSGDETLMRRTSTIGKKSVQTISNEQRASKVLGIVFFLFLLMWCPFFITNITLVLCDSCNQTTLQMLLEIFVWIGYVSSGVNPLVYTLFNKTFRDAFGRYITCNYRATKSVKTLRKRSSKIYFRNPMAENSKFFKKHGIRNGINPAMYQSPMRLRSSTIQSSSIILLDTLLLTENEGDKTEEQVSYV
T1 sequence (P28223 whole entry): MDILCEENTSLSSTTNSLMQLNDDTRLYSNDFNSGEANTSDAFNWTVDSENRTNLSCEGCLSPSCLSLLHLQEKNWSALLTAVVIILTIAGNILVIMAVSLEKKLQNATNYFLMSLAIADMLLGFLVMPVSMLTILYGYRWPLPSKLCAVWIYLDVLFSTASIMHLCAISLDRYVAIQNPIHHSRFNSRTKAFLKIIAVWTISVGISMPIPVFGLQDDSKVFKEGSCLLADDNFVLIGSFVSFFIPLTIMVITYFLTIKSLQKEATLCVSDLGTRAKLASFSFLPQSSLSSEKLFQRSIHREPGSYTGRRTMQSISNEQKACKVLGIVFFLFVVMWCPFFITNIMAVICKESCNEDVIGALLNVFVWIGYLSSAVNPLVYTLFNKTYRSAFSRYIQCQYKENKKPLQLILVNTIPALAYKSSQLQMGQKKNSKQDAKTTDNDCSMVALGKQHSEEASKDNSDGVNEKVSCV
Chain of 5-HT1F receptor (P30939 whole entry): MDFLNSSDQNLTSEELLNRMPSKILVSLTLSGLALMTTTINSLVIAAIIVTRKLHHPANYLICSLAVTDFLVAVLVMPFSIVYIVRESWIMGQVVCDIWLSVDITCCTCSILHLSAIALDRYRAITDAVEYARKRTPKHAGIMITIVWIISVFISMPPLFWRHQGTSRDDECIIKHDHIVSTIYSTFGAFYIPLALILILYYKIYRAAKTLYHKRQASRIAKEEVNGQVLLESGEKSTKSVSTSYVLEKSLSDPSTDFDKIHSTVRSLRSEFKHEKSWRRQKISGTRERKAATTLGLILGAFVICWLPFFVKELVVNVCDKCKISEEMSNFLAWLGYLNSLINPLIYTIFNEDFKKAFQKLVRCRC
Chain of 5-HT1D receptor (P28221 whole entry): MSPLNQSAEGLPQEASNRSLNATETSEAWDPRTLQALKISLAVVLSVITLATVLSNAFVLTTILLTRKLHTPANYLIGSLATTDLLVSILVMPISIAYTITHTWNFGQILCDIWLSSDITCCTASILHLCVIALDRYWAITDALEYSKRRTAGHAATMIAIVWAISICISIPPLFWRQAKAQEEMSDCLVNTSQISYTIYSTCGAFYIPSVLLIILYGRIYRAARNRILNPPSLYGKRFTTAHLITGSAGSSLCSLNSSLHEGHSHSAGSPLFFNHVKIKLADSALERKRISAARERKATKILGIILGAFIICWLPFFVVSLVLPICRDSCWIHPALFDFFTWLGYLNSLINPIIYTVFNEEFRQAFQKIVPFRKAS
Chain of 5-HT1A receptor (P08908 whole entry): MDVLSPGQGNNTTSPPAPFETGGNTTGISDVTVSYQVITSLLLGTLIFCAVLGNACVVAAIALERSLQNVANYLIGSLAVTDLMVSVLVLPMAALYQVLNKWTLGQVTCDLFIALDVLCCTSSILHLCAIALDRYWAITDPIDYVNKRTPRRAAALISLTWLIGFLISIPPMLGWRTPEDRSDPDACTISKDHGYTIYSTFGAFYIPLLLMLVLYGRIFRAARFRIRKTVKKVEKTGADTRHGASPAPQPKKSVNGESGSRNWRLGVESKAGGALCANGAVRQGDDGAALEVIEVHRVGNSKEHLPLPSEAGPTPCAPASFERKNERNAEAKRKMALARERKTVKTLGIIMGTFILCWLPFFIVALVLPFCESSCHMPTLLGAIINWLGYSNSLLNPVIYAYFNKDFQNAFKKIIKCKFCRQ
Chain of 5-HT1B receptor (P28222 whole entry): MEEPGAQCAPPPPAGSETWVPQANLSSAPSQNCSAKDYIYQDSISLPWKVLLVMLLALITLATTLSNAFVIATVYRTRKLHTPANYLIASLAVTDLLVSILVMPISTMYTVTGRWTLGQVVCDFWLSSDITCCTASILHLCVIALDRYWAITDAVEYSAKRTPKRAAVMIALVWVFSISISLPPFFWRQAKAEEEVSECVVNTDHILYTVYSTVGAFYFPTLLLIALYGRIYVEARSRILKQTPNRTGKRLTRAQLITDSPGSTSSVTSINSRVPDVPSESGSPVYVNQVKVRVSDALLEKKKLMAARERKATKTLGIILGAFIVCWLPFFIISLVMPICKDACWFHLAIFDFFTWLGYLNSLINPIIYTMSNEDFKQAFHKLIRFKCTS
Chain of 5-HT1e receptor (P28566 whole entry): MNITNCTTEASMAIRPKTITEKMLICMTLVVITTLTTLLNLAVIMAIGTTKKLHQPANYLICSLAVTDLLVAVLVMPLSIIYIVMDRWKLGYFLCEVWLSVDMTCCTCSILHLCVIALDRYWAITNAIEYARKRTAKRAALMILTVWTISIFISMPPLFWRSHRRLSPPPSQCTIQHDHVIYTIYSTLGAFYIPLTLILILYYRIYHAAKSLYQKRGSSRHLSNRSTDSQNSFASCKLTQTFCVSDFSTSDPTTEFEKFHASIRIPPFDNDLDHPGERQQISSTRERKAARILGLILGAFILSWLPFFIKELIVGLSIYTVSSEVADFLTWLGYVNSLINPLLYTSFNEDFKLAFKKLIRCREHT

Which “effect on general locomotion” value (mice [1]; 10 mg/kg) does the source give for `CC[C@@H](N)Cc1cc(OC)c(C)cc1OC` [(R)-Ariadne] here?
The value was “minor sedative effect”.

And the “effect on general locomotion” value (mice [1]; 30 mg/kg)?
Its value is “marked sedation”.

And the “time in the center of the arena” value (mice [1]; mouse, in vivo)?
The value was “trend for spending less time in the center of the arena”.

And the “effect in geriatric senile subjects” value (patients; 50 mg per day ref 8)?
Its value is “Improvement in alertness, mobility and sociability”.

What about the “effect in subjects with Parkinson's disease” value (patients; 100 mg per day ref 8) of the same molecule?
The value was “nearly complete remission of symptoms”.

What about the “effect in patients with schizophrenia and bipolar disorder” value (patients; 50-100 mg per day ref 8) of the same molecule?
The value was “rapid remission of psychotic symptoms”.

What about the Ki (5-HT2A receptor [2]) of the same molecule?
Its Ki is 53 nM.

What about the DOM-like effects (cats) of the same molecule?
The DOM-like effects was “nearly no DOM-like effects”.

What about the “clasping duration, Aux-KO mice” value [3] of the same molecule?
Its value is “down to zero”.

And the “clasping score, Aux-KO mice” value [3]?
Its value is “down to zero”.

And the “hallucinogenic / psychoactive effect” value (humans; 25 mg p.o. ref 6)?
The value was “no hallucinogenic effect but a mild threshold psychoactive effect”.

And the psychedelic effects (humans; 100-300 mg, geriatric senile subjects ref 38)?
Its psychedelic effects is “no psychedelics effects”.

And the hallucinogenic effects (humans; up to 270 mg, healthy subjects ref 14)?
Its hallucinogenic effects is “No hallucinations or perceptual alterations were observed”.

And the hallucinogenic effects (humans; up to (and beyond) 100 mg per day, route not specified ref 8)?
The hallucinogenic effects was “no hallucinations”.

And the hallucinogenic effects (humans; up to (and beyond) 100 mg per day, route not specified ref 8, listed as BL-3912A)?
The hallucinogenic effects was “lack of hallucinogenic effects”.

And the EC50 (5-HT2B receptor; 5-HTome screen)?
The EC50 was < 1000 nM.

And the Emax (5-HT2B receptor; 5-HTome screen)?
The Emax was > 70%.

What about the EC50 (5-HT2B receptor; [12]) of the same molecule?
The EC50 was 739 nM.

And the EC50 (5-HT1D receptor)?
The EC50 was 300 to 600 nM.

And the EC50 (5-HT2C receptor [4]; 5-HTome screen)?
The EC50 was < 1000 nM.

What about the Emax (5-HT2C receptor [4]; 5-HTome screen) of the same molecule?
The Emax was > 70%.

And the EC50 (5-HT2C receptor [4]; [12])?
Its EC50 is 249 nM.

And the EC50 (5-HT1A receptor)?
The EC50 was 300 to 600 nM.

And the “number of balance beam runs, Aux-KO mice post-treatment” value [5]?
Its value is “significantly higher and comparable to WT mice”.

What about the “latency to bite food pellets” value (mice [6]) of the same molecule?
The value was “dose-dependent trend toward reducing latency to bite”.

And the EC50 (5-HT1B receptor)?
Its EC50 is 4000 nM.

And the avoidance behavior (rats)?
The avoidance behavior was “improved avoidance behavior”.

What about the “shift in potency between (R)-DOM and (R)-Ariadne” value (rabbits) of the same molecule?
The value was 25 fold.

What about the EC50 (5-HT2A receptor [7]; 5-HTome screen) of the same molecule?
The EC50 was < 1000 nM.

What about the Emax (5-HT2A receptor [7]; 5-HTome screen) of the same molecule?
The Emax was > 70%.

What about the EC50 (5-HT2A receptor [7]; [12]) of the same molecule?
The EC50 was 149 nM.

And the EC50 (5-HT1e receptor)?
The EC50 was 300 to 600 nM.

What about the “Emax (calcium flux)” value (5-HT2C receptor [8]) of the same molecule?
Its value is 60%.

What about the “HTR after pretreatment with 5-HT2A antagonist MDL100,907 (volinanserin)” value (mice [9]; MDL100907 0.01 and 0.032 mg/kg ip 15 min prior) of the same molecule?
The value was “completely inhibited”.

What about the “dose of peak (maximum) HTR” value (mice [9]; s.c.) of the same molecule?
Its value is 10 mg/kg.

And the “effect on open arm entries and time” value (mice [10])?
Its value is “acute anxiogenic-like effect”.

And the EC50 (5-HT2A receptor [11]; read-out: EC50 (calcium flux))?
Its EC50 is 30 nM.

What about the “Emax (calcium flux)” value (5-HT2A receptor [11]; relative to 5-HT) of the same molecule?
Its value is 96%.

What about the EC50 (5-HT1F receptor) of the same molecule?
Its EC50 is 300 to 600 nM.
